High-throughput results from PubChem.
Mdm2 MdmX PPI = inhibitors of human Mdm2-MdmX association, primary screen, cell-based, luminescence, split luciferase, SaOS-2, uHTS; Protein Mdm4 (Homo sapiens) + E3 ubiquitin-protein ligase Mdm2 (Homo sapiens), …; SaOS-2 split-luciferase Mdm2/MdmX complementation; inhibition, % at 8 µM; 330,000 compounds, 3% hits;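 active = inhibition of at least 50% at 8 µM in the primary screen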
Target sequence (O15151 whole entry, looked up): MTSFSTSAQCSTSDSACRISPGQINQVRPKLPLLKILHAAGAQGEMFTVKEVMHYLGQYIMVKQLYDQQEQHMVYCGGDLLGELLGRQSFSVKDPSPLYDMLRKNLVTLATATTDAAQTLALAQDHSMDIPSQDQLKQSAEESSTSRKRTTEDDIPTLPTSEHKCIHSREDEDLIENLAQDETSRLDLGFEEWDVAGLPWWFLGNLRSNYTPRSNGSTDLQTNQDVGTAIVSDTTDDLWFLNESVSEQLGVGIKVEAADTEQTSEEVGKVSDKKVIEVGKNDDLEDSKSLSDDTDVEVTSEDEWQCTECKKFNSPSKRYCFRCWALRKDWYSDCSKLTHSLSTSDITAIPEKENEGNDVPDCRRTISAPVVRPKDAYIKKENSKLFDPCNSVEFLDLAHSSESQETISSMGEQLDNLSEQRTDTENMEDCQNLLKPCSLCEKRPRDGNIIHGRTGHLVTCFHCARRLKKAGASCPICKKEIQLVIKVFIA
Target sequence (Q00987 whole entry, looked up): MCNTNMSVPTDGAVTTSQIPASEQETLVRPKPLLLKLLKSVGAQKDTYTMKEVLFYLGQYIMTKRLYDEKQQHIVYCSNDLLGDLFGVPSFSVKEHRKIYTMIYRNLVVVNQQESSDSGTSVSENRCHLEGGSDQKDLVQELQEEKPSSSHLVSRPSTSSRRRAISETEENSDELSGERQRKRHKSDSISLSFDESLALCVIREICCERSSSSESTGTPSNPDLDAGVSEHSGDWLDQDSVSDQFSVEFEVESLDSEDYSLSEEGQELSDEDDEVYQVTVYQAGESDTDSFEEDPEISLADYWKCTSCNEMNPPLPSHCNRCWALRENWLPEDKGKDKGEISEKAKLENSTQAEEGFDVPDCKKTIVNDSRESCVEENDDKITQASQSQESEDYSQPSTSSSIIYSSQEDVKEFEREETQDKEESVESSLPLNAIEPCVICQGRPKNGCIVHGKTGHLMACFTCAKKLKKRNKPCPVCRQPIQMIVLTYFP
SKKanGAS inh = S. pyogenes SKKanGAS growth inhibitors in kanamycin, primary screen, streptokinase expression inhibitor project, SKKanGAS strain, BacTiter-Glo luminescence | AID 1662, 2009 | 300,000 compounds, 1.3% hits | 6 h | inhibition, % at 7.5 µM;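 active = mean replicate score, as percent of positive control median, at least 50; inconclusive = mean below 50 but one replicate at or above 50; inactive = mean and every replicate below 50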;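 also: strain carries kanamycin resistance gene driven by streptokinase promoter and grows in 40 µg/ml kanamycin; loss of luminescence reflects streptokinase promoter inhibition or plain growth inhibition; 0% = median of DMSO wells and 100% = positive control at its reference dose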
CSC inhib = cancer stem cell viability inhibitors, primary screen, luminescence | cancer stem cell-like cells viability | inhibition, % at 7.5 µM | 300,000 compounds, 1.1% hits | AID 2717, 2010; in the data active = inhibition above about 75%; inconclusive = no clear call, values can overlap the other calls; tested in HMLE shEcad cells
T cruzi repl = inhibitors of intracellular T. cruzi growth, primary screen, luminescence, NIH3T3 host cells. T. cruzi beta-gal in NIH3T3, 90 h. 300,000 compounds, 1.4% hits. inhibition, % (concentration not given with the values);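 active = mean inhibition across valid replicates above about 55%, limit read from the data; inconclusive = mean below that limit but half or more replicates reach it; inactive = mean below it, under half of replicates reach it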;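 also: signal also drops with host cell toxicity which is not excluded here; 0% = plate median of DMSO wells and 100% = zero luminescence signal; higher percent means less beta-gal luminescence so fewer parasites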
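Assay system: NIH/3T3 fibroblasts plus reporter T. cruzi. Amount: NIH/3T3 cells, 5,000 per well. Buffer or medium: DMEM, 2% fetal bovine serum. Doses: compound pinned at 50 nL/well, DMSO. Schedule: ≥90 h infection period, 3 h prior cell attachment. Signal: luminescent β-galactosidase signal after 60 min lysis. Read-out: parasite load inhibition, %.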
Beta cell apopt = inhibitors of cytokine-induced beta cell apoptosis, primary screen, luminescence | INS-1E cytokine-induced death, ATP luminescence, 48 h; percent of positive-control rescue, neutral wells zero | protection from apoptosis, % (concentration not given with the values) | 300,000 compounds, 0.8% hits | AID 435005, 2010;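 active = Every replicate reaches about 75%, or at least half do and their mean reaches it too, limit read from the data; inconclusive = At least half of replicates reach the limit but their mean does not; inactive = Under half of replicates reach the limit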;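 also: 0% = cytokine-treated negative control wells and 100% = positive control rescue; higher means more ATP so stronger rescue from cytokine killing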
Lmaj promast = Leishmania major promastigote growth inhibition, primary screen. 200,000 compounds, 9% hits. Leishmania major promastigotes, resazurin fluorescence viability. inhibition, % at 10 µM. AID 1063, 2008; in the data active = inhibition above about 50%;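 also: promastigotes grown with compound for 44 hours at 28 °C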
* = called active by the depositor; u = inconclusive; x = no result given. Rows were chosen to be rich in hits. Some 9.4% of all compounds tested hit in one or more screens of this group.

SMILES | Mdm2 MdmX PPI | SKKanGAS inh | CSC inhib | T cruzi repl | Beta cell apopt | Lmaj promast
COc1ccc(C(=O)C2CCCN(Cc3sc(N4CCCC4)nc3Cl)C2)c(OC)c1 (stereo not given) | 16 | 5 | 0 | 63* | 10 | 99*
Cc1ccc(S(=O)(=O)NCC(=O)NCC(=O)OC(C(=O)NC(N)=O)C(C)C)cc1C (stereo not given) | 20 | -6 | -15 | -1 | 1 | x
CSc1ccc(CN2CCCC(CNC(=O)c3ccc(F)cc3)C2)cc1 (stereo not given) | 13 | -9 | -4 | 63* | 0 | 84*
C#CCOCCOCCOCCNc1nc(N2CCN(C(=O)CCCCCCCCCCNC(=O)[C@H](CCCCN)n3cc(C)nn3)CC2)nc(N2CCN(C(=O)CCCCCCCCCCNC(=O)[C@H](CCCN=C(N)N)n3cc(C[C@@H](C)CC)nn3)CC2)n1 | 1 | x | 168* | x | 100* | x
C/C(Cn1nnc([N+](=O)[O-])n1)=N\NC(=O)c1cccc(Cl)c1 | 29 | 2 | -6 | 57* | 67 | 45
COC(=O)c1cc(S(=O)(=O)N2CCN(c3cccc(OC)c3)CC2)cn1C | -10 | -3 | -3 | 4 | 0 | x
N#Cc1cccc(NC(=O)NCCc2c[nH]c3ccccc23)c1 | 12 | -11 | 12 | -5 | 1 | 90*
c1ccc(-c2ccc(OCCCNC3CCCC3)cc2)cc1 | 15 | 7 | -21 | 60* | x | 100*
CCOc1ccc(NCc2nc3ccccc3n2CCOc2ccccc2)cc1 | x | 4 | 7 | 25 | -5 | 72*
CCCCCCCCn1c(N2CCN(c3cccc(Cl)c3)CC2)nc2c1c(=O)[nH]c(=O)n2C | 9 | 4 | -10 | 55* | 12 | 32
CNCCCOc1ccc2c(c1)CCC2 | 17 | -1 | -8 | 6 | -8 | 34
CCC(NC(=O)N(Cc1ccccc1)Cc1ccc2c(c1)OCO2)(C(F)(F)F)C(F)(F)F | 33 | -3 | 4 | 14 | -2 | 67*
Cn1c(=O)c2c(nc(SCc3ccccc3)n2Cc2ccc(Cl)cc2)n(C)c1=O | 18 | 80* | -15 | 10 | 21 | 20
CC(=O)Nc1ccc(N(C(=O)Cc2cccs2)C(C(=O)NC2CCCC2)c2ccncc2)cc1 (stereo not given) | -26 | 1 | -8 | 3 | -3 | x
Cc1[nH]n(-c2ccccc2)c(=O)c1C(=O)c1ccc([N+](=O)[O-])cc1 | -10 | -5 | 11 | 13 | -2 | -7
COC(C(=O)Nc1ccccc1C(=O)N1CCOCC1)c1ccccc1 (stereo not given) | 16 | 1 | x | -1 | -5 | x
C#CCSc1nc(=O)c2cccnc2n1-c1ccc(C)cc1 | -3 | 4 | -13 | 3 | -7 | x
C[n+]1c2n(c3ccccc31)N=C(c1ccc(Cl)cc1)CS2 | 12 | 6 | 12 | 37 | 76* | 86*
Clc1ccc(C(c2nnnn2C2CCCCC2)N(Cc2cccnc2)Cc2ccco2)cc1 (stereo not given) | x | 41 | x | 51 | x | 100*
COc1cccc(-c2ccc(NC(=O)C3CCCN(Cc4cnn(C(C)C)c4)C3)cc2)c1 (stereo not given) | 26 | -1 | 7 | 36 | 3 | x
CCc1ccc(/C=C2\SC(=S)N(CCCC(=O)Nc3ccccc3C(=O)O)C2=O)cc1 | 17 | 66* | 30 | -13 | -16 | x
Fc1ccc(NC(=S)N2CCCC2)cc1Cl | -8 | -5 | -1 | 2 | -1 | 95*
c1ccc(C2C3=C(Nc4ncnn42)c2ccccc2CCC3)cc1 (stereo not given) | -30 | 3 | 1 | -6 | 2 | 9
CS(=O)(=O)Oc1ccc2c(c1)O/C(=C\c1cccnc1)C2=O | 9 | -1 | -3 | -8 | -9 | x
Cc1ccc(C)c(OC(=O)c2cccnc2Cl)c1C | 0 | 23 | 7 | 4 | -4 | x
CNC(=O)CS(=O)(=O)CC(=O)Nc1cc(OC(C)C)c(Cl)cc1Cl | -50 | 12 | x | 8 | -5 | 1
N=c1sccn1CC(=O)Nc1cccc(Oc2ccccc2)c1 | 13 | 2 | -4 | 18 | 3 | 10
COCCn1c(-c2cc(OC)c(OC)c(OC)c2)nc2oc3cc(OC)ccc3c(=O)c2c1=O | -10 | 55* | -8 | 2 | 6 | x
